Consider five compounds from ChEMBL document CHEMBL1157083, “Characterization of tamulamides A and B, polyethers isolated from the marine dinoflagellate Karenia brevis” (J Nat Prod, 2010).

One may read the Ki as the equilibrium dissociation constant of an inhibitor or competing ligand from its target. Low readings indicate a stronger hold on the target, high ones a looser hold on the target.

Data set [1] deals with Ovis aries. Kind of data set: Bronchoconstriction in sheep asthma model assessed as pulmonary airflow resistance at 10 pg/ml administered through aerosol for 20 breaths by pneumotachography relative to control. In kind it is functional.
Data set [2] can be described thus: Displacement of [3H]PbTx-3 from rat brain synaptosome voltage-sensitive sodium channel site 5 after 1 hr by rapid filtration based scintillation counting. In kind it is tissue-based. The procedure, abridged:
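Rat brain synaptosomes (0.1 mg protein/mL final) were incubated on ice for at least 1 h with about 1.5 nM [3H]-PbTx-3 and competitor (0 to 10 μM). Buffer was HEPES/choline chloride medium, pH 7.4, with 1 mg/mL BSA. Bound label was filtered and counted by scintillation. Apparent Ki came from one-site competition fits, with ≥3 experiments each run in duplicate or triplicate.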
(Loss of bound radioactivity is the signal in a displacement assay; it reports binding, not function.)

Data set [3] concerns Gambusia affinis. Kind of data set: Toxicity in mosquito fish assessed as time required for mortality at 200 nM. Format: organism-based. The note with it: in vivo, 0.2 µM. The procedure, abridged:
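Fish received 0.2 mL of test solution or an EtOH vehicle in tank water, giving 25-200 nM final. Five fish were used per concentration. Fish were watched for 24 h or until death. Time of death in minutes is given as mean ± S.E.M., compared by t-test.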

Data set [4] has as its system Ovis aries. Briefly: Bronchoconstriction in sheep 1988 asthma model assessed as pulmonary airflow resistance at 10 pg/ml administered through aerosol for 20 breaths by pneumotachography relative to control. Format: functional.
Data set [5] has as its system Gambusia affinis. Briefly: Toxicity in mosquito fish at 25 to 200 nM up to 24 hrs. In kind it is organism-based. Particulars: in vivo, 0.2 µM. The procedure, abridged: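 Fish each received 0.2 mL test solution or EtOH vehicle (0.2 mL), giving final water concentrations of 0, 25, 50, 100 or 200 nM. PbTx-2 positive control at 200 nM. Five fish per concentration. Monitored for 24 hours or until death; time of death as mean ± S.E.M., two-way Student's t-test.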

In data set [6] the test system is Ovis aries. Briefly: Bronchoconstriction in sheep 2164 asthma model assessed as pulmonary airflow resistance at 10 pg/ml administered through aerosol for 20 breaths by pneumotachography relative to control. Format: functional.
Data set [7] has as its system Ovis aries. Kind of data set: Bronchoconstriction in sheep 2263 asthma model assessed as pulmonary airflow resistance at 10 pg/ml administered through aerosol for 20 breaths by pneumotachography relative to control. In kind it is functional.
The test system of data set [8] is Ovis aries. Briefly: Bronchoconstriction in sheep 2297 asthma model assessed as pulmonary airflow resistance at 10 pg/ml administered through aerosol for 20 breaths by pneumotachography relative to control. Format: functional.

As to `C=C(COC(=O)c1ccc2ccccc2c1)C[C@@H]1C[C@H](O)[C@]2(C)O[C@@H]3C[C@@H]4O[C@@H]5C[C@]6(C)O[C@]7(C)CC[C@@H]8O[C@@H]9C[C@]%10(C)O[C@@H]%11C(C)=CC(=O)O[C@H]%11C[C@H]%10O[C@H]9C[C@@H](C)[C@H]8O[C@H]7C[C@H]6O[C@@]5(C)C/C=C\[C@H]4O[C@H]3C[C@H]2O1`, the Activity in data set [1] amounted to 0%.

In data set [2], `C=C/C=C\CC[C@H]1O[C@H]2CC[C@@]3(C)O[C@H]4[C@@H](O)C[C@@]5(C)O[C@@H](CC/C=C(C)/C(C)=C/C=O)[C@@H](C)C[C@H]5O[C@@H]4C[C@@H]3O[C@@H]2CC[C@@]1(C)O` [BREVENAL] gave an inhibition constant Ki of 170 nM. Further, in data set [1], the Activity was found to be 4%.

`C=C(C=O)C[C@@H]1C[C@H](O)[C@]2(C)O[C@@H]3C[C@@H]4O[C@@H]5C[C@]6(C)O[C@]7(C)CC[C@@H]8O[C@@H]9C[C@]%10(C)O[C@@H]%11C(C)=CC(=O)O[C@H]%11C[C@H]%10O[C@H]9C[C@@H](C)[C@H]8O[C@H]7C[C@H]6O[C@@]5(C)C/C=C\[C@H]4O[C@H]3C[C@H]2O1` [BREVETOXIN B] gave a Ki in data set [2] of 1.2 nM. The Activity entry in data set [3] was “Toxic”; in data set [1], 226%.

Compound `CC(=O)NC[C@@H]1O[C@@H]2C[C@]3(C)O[C@@H]4C=C[C@@H]5O[C@@H]6C=C[C@@H]7O[C@H](/C=C/C=C/C=O)C=C[C@H]7O[C@H]6C[C@H]5O[C@@]4(C)C[C@H]3O[C@H]2C[C@H]1O` [TAMULAMIDE A] had a Ki in data set [2] of 2500 nM. Also, the Activity is recorded as 39% in data set [4]; “Non-toxic” in data set [5]; 43% in data set [6]; 42% in data set [7]; 34% in data set [8].

Consider `CC(=O)NC[C@@H]1O[C@@H]2C[C@]3(C)O[C@@H]4C=C[C@@H]5O[C@@H]6C=C[C@@H]7O[C@H](/C=C/C=C/C=O)C=C[C@H]7O[C@H]6C[C@H]5O[C@H]4C[C@H]3O[C@H]2C[C@H]1O` [TAMULAMIDE B], for which the Ki in data set [2] is 210 nM. For the same compound, the Activity in data set [4] is recorded as 36%; in data set [5], “Non-toxic”; in data set [6], 34%; in data set [7] it was 37%; in data set [8] it was 33%.
